UHRF1 binding: UHRF1 methylated DNA binding inhibitors, primary screen, counter-screen for MBD2 inhibitor project, biochemical, TR-FRET, human UHRF1, single concentration. actives 0.75% (n = 370,000). E3 ubiquitin-protein ligase UHRF1 (Homo sapiens), Q96T88. inhibition, % at 4.4 µM. AID 687016, 2013. UHRF1 binding to methylated oligo; in the data active = inhibition above about 21%;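 note: UHRF1 SRA domain binding a hemimethylated CpG hairpin DNA probe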
LEDGF integ inh: blockers of LEDGF/p75-dependent integrase strand transfer – biochemical, TR-FRET, high throughput, primary screen | HIV-1 integrase (with human LEDGF/p75) | TR-FRET IN-LEDGF/p75 DNA integration, Eu/Cy5 | inhibition, % at 3.7 µM | actives 0.64% (n = 370,000);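 active = inhibition above the screen-wide mean plus 3 SD, cut at about 13% in these data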;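 note: signal is the Cy5 over europium emission ratio at 671 and 618 nm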
CASP6 VEID inh: human caspase-6 inhibitors, primary screen, biochemical, VEID-R110 fluorescence, single point, set 2; P55212; purified caspase-6, Z-VEID-R110 cleavage fluorescence; inhibition, % at 12.5 µM; actives 0.53% (n = 350,000); AID 686996, 2013;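 active = mean inhibition across replicates at least about 35%, with every replicate also reaching that limit, limit read from the data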
NSD2 inh: NSD2 histone methyltransferase inhibitors, primary screen, biochemical, AlphaScreen, single concentration, set 2; AID 743445, 2014; Histone-lysine N-methyltransferase NSD2 (Homo sapiens), O96028; actives 0.54% (n = 310,000); inhibition, % at 12.5 µM; NSD2 peptide methylation, 120 min; in the data active = inhibition above about 50%
TDP2 absorb: human TDP2 enzyme inhibitors, primary screen, biochemical, epi absorbance, recombinant enzyme | Tyrosyl-DNA phosphodiesterase 2 (Homo sapiens), O95551 | T5PNP hydrolysis, p-nitrophenol absorbance 415 nm | inhibition, % at 12.8 µM | actives 0.34% (n = 370,000) | AID 720702, 2013;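 active = inhibition above the mean of all tested compounds plus 3 SD, set per campaign, cut at about 25% in these data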
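Material: recombinant human TDP2; quantity: TDP2 enzyme at 120 nM final; medium: Tris-HCl pH 7.5 with MgCl2; compound: single concentration, 12.8 µM nominal, with 1% DMSO; incubation: 2 h enzyme incubation at 37 °C; signal: epi absorbance; measure: percent inhibition; benchmarks: high control without enzyme, low control DMSO plus TDP2; repeats: singlicate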
MBD2 DNA inh: inhibitors of MBD2 binding to methylated DNA, primary screen, biochemical, TR-FRET, DNA-binding domain, human; actives 0.31% (n = 370,000); inhibition, % at 4.4 µM; MBD2 binding to methylated oligonucleotide; AID 686964, 2013; Methyl-CpG-binding domain protein 2 (Homo sapiens), Q9UBB5; in the data active = inhibition above about 13%
Numbers stand for hits; n = inactive; x = no result given. Sampled rows, rich in hits. Any-hit rate of the full collection: about 1.9%.

SMILES | UHRF1 binding | LEDGF integ inh | CASP6 VEID inh | NSD2 inh | TDP2 absorb | MBD2 DNA inh
NS(=O)(=O)c1ccc(NC(=O)Cn2nc(C(=O)O)c3ccccc3c2=O)cc1 | n | n | n | n | n | n
O=C(Cc1ccccn1)NCC[C@H]1CC[C@H](NC(=O)CN2CCOCC2)[C@@H](CO)O1 | x | x | n | x | x | x
CSc1ccccc1NC(=O)Nc1ccccc1 | n | n | 44 | n | n | n
CN(C)C(=O)C[C@@H]1C=C[C@H](NC(=O)C2CCOCC2)[C@@H](CO)O1 | x | x | n | x | x | x
FC(F)(F)c1ccccc1NC(=S)Nc1cccc2cnccc12 | n | n | 37 | 96 | n | n
COc1cc(/C=C(/C#N)C(=O)Nc2ccccc2)ccc1OCc1ccc(C(=O)O)cc1 | n | n | 37 | n | n | n
COc1ccc(C)cc1S(=O)(=O)N(CC(=O)Nc1cccc([N+](=O)[O-])c1)c1ccccc1 | 31 | n | n | n | n | n
COc1ccc(-n2c(N)c(C(=O)NCc3ccco3)c3nc4ccccc4nc32)cc1OC | 47 | n | x | x | n | n
O=C(C1CC1)N1CCCCN2[C@H](CO)[C@H](c3ccc(-c4ccncc4)cc3)[C@@H]2C1 | x | x | n | x | x | x
CNC(=S)NNC(=O)c1ccccc1Br | 21 | n | n | n | n | n
NC(=O)C1C(=O)c2ccccc2C1(C[N+](=O)[O-])c1ccccc1 (stereo not drawn) | n | n | 69 | n | n | n
COc1ccc(S(=O)(=O)N(C)C[C@@H]2OCCCC[C@H](C)Oc3ccc(NC(=O)Cc4ccccc4)cc3C(=O)N([C@H](C)CO)C[C@@H]2C)cc1 | x | x | n | x | x | x
O=C(CSCc1ccc(F)cc1)Nc1ccccc1 | n | n | x | n | n | n
O=[N+]([O-])c1ccc(NN=Cc2ccccc2)nc1 | n | n | n | n | n | n
C[C@@H]1CN([C@@H](C)CO)C(=O)c2cc(NC(=O)Cc3cn(C)c4ccccc34)ccc2O[C@@H]1CN(C)C(=O)Nc1cccc2ccccc12 | x | x | n | x | x | x
O=C(N[C@H](Cc1ccccc1)C(=O)N1CCN(C(=O)N2CCCCC2)CC1)[C@H]1O[C@@H](n2ccc(=O)[nH]c2=O)[C@H](O)[C@@H]1O | n | n | n | x | n | n
Cc1ccc(S(=O)(=O)N(C)C[C@H]2OCCCC[C@@H](C)Oc3ccc(NC(=O)Cc4ccccc4)cc3C(=O)N([C@@H](C)CO)C[C@@H]2C)cc1 | x | x | n | x | x | x
C[C@H](CO)N1C[C@H](C)[C@H](CN(C)C(=O)Nc2ccc(F)cc2)Oc2ccc(N(C)C)cc2CC1=O | x | x | n | x | x | x
CC(C)NC(=O)N(C)C[C@@H]1OCCCC[C@H](C)Oc2ccc(NC(=O)Nc3cccc4ccccc34)cc2C(=O)N([C@H](C)CO)C[C@@H]1C | x | x | n | x | x | x
Cc1ccccc1C(=O)N=c1ccn(-c2nc3ccccc3nc2NS(=O)(=O)c2ccc(F)cc2)cc1 | 21 | n | n | n | n | n
CCn1c(SCC(N)=O)nc2ccccc2c1=O | 25 | n | n | n | n | n
O=C(Cn1cnc2sc3c(c2c1=O)CCCC3)NCC(=O)Nc1c(F)cccc1F | 22.2 | n | n | n | n | n
CCOC(=O)c1sc(Nc2ccccc2Cl)nc1C | 26.6 | n | n | n | n | n
O=C1[C@H]2[C@@H](c3ccc(C(F)(F)F)cc3)N[C@]3(CCCN(CC4CCCCC4)C3=O)[C@H]2C(=O)N1Cc1ccccc1 | n | n | n | x | n | n
O=C(O)c1ccc(Cn2cc(/C=C\[N+](=O)[O-])c3ccccc32)o1 | n | n | 38 | n | n | n
SMILES | UHRF1 binding | LEDGF integ inh | CASP6 VEID inh | NSD2 inh | TDP2 absorb | MBD2 DNA inh
O=C(N=c1ccn(-c2nc3ccccc3nc2NS(=O)(=O)c2ccccc2)cc1)c1cccs1 | n | n | n | n | n | n
Cc1ccc(S(=O)(=O)NC(=O)Nc2ccc(N(C)C)cc2)cc1 | n | 26 | n | n | n | n
O=C(Cc1ccccn1)N1CC2(C1)[C@H](c1ccccc1)[C@@H](CO)N2C(=O)c1cccnc1 | x | x | n | x | x | x
Cc1ccc2oc(Nc3nc(-c4ccccc4)cc(=O)[nH]3)nc2c1 | 75 | n | n | n | n | n
O=C(C1CCCC1)N1CC(=O)N2[C@@H](CO)[C@H](c3ccc(-c4cccnc4)cc3)[C@@H]2C1 | x | x | n | x | x | x
O=[N+]([O-])c1ccc(O)c(C=Nc2cccc3ccccc23)c1 | n | n | n | n | n | n
COc1cc(CC2COC(c3ccc(O)c(OC)c3)C2COC(C)=O)ccc1O (stereo not drawn) | n | 14.3 | 57.6 | x | n | n
COC(=O)C1C(=O)C=C(Nc2ccc(F)cc2)CC1c1ccc(OC)cc1 (stereo not drawn) | n | n | x | n | n | n
O=S(=O)(NCCCCNS(=O)(=O)c1ccc(F)cc1)c1ccc(F)cc1 | n | n | n | x | n | n
CCOC(=O)C1CCN(C(=O)COC(=O)c2ccc([N+](=O)[O-])o2)CC1 | n | n | 56.0 | n | n | n
CCc1ccc2[nH]c(=O)c(CN(Cc3ccccc3)Cc3nnnn3Cc3ccco3)cc2c1 | n | n | x | n | n | n
CN(C)CC#Cc1ccc([C@H]2[C@@H](CO)N3C(=O)CN(C(=O)c4cccc(F)c4)C[C@H]23)cc1 | x | x | n | x | x | x
O=C(O)c1cccc(N/N=C/c2cccc3ccccc23)c1 | 41.6 | n | n | n | n | n
CCC(=O)N(CCC(Cc1ccccc1)c1ccc2c(c1)OCO2)Cc1ccccc1F (stereo not drawn) | 25 | n | x | n | n | n
C[C@H]1CN([C@@H](C)CO)C(=O)c2cc(C#CC3CCCC3)cnc2O[C@@H]1CN(C)C(=O)C1CCCCC1 | x | x | n | x | x | x
Cc1ccc(S(=O)(=O)Nc2ccc3c(c2)CC(=O)N([C@@H](C)CO)C[C@H](C)[C@@H](CN(C)S(C)(=O)=O)O3)cc1 | x | x | n | x | x | x
O=C(CCCCN1CCCCC1)c1ccccc1 | n | n | n | n | n | n
CC(C)CC#Cc1ccc2c(c1)O[C@@H](CN(C)CC1CC1)[C@@H](C)CN([C@@H](C)CO)S2(=O)=O | x | x | n | x | x | x
O=C(Nn1cnnc1)c1ccc(Cl)c([N+](=O)[O-])c1 | 25 | n | n | n | n | n
Cc1cc(C)c(C)c(S(=O)(=O)N2CCN(C(=O)c3ccccc3OCc3c(C)noc3C)CC2)c1C | 28 | n | n | n | n | n
Cc1cc(CSc2ccccc2)ccc1NC(=O)c1ccc(Br)cc1 | 33 | n | n | n | n | n
COc1cc(C2C(C#N)=C(N)OC3=C2C(=O)CCC3)c([N+](=O)[O-])cc1OC (stereo not drawn) | n | 13 | x | 75 | n | n

Screening results (PubChem BioAssay)
